Sampled rows, rich in hits. Any-hit rate of the full collection: about 1.4%.
PKA-R1A activ: activators of PKA-R1A holoenzyme, primary screen, biochemical, fluorescence polarization, Cy5-IP20, bovine R1A, mouse PKAc. cAMP-dependent protein kinase type I-alpha regulatory subunit (Bos taurus) + …. activation, % at 11.4 µM. 340,000 tested, 0.083% active. PKA-R1A dissociation; scaled: DMSO 0%, 113 µM cGMP 100%;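 active = percent activation above the mean of all tested compounds plus 3 SD, cut at about 19% in these data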;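 note: higher means more PKAc released from R1A so a rise in polarization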
SR-BI DiI-HDL act: activators of SR-BI mediated DiI-HDL uptake, primary screen, ldlA[mSR-BI] CHO cells, DiI fluorescence. 3 h; 100 = double the neutral-control signal. activation, % at 12.5 µM. 320,000 tested, 0.096% active;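 active = mean replicate activation of at least 60% and every replicate at or above 60%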;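 note: 0% = median plate neutral-control signal and 100% = twice that signal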
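System: LDL receptor-deficient CHO ldlA cells overexpressing murine SR-BI | Timing: 3 h uptake period with compound, 37 °C | Medium: HEPES-buffered (25 mM, pH 7.4) F12 plus 0.5% BSA | Dosing: Single-point compound dose | Signal: Bottom-read fluorescence, 550/595 nm | Read-out: Retained DiI signal reflecting DiI-HDL uptake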
PKA-R2B activ: activators of PKA-R2B holoenzyme, primary screen, biochemical, fluorescence polarization, Cy5-IP20, human | cAMP-dependent protein kinase catalytic subunit beta (Homo sapiens) + cAMP-dependent … | 340,000 tested, 0.079% active | PKA-R2B holoenzyme dissociation; R2B truncated from residue 108, S112A mutant; 0% DMSO only, 100% 113 µM cGMP | activation, % at 11.4 µM;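 active = activation above a cutoff set at the mean over all compounds plus 3 SD, cut at about 18% in these data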;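 note: higher means more holoenzyme dissociation and a rise in polarization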
Target sequence (P31323 whole entry, looked up, other chains not shown, the tested form may be a part): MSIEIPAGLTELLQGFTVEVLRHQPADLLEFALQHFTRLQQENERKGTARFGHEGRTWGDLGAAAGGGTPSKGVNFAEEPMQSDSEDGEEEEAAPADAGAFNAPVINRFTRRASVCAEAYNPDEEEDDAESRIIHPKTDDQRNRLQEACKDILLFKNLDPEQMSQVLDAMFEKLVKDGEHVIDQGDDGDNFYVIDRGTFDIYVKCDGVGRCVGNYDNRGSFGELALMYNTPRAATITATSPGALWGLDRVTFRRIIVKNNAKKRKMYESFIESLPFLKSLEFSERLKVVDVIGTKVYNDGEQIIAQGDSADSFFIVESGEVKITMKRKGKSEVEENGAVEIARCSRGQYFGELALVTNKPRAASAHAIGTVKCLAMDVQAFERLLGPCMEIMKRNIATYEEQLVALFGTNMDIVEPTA
Vif imaging: HIV Vif self-association inhibitors, primary screen, imaging, HEK293T, single point. inhibition, % at 7.49 µM. HEK293T cells, Vif self-association by quenched fluorescence, 24 h. 340,000 tested, 0.35% active; in the data active = inhibition above about 50%, passing the limit was not always enough
SR-BI HDL uptake: inhibitors of SR-BI mediated HDL lipid uptake, primary screen, ldlA[mSR-BI] cells, fluorescence, single point; Scavenger receptor class B member 1 (Mus musculus), Q61009; ldlA[mSR-BI] CHO cells, DiI-HDL uptake fluorescence, 3 h; inhibition, % at 12.5 µM; 320,000 tested, 0.96% active;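 active = mean replicate inhibition of at least 70% and a set share of replicates each scoring 70 or more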;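 note: 0% = median of neutral control wells and 100% = median of positive control wells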
* marks the source's active call; other numbers are inactive results; . = not tested or not shown.

SMILES	PKA-R1A activ	SR-BI DiI-HDL act	PKA-R2B activ	Vif imaging	SR-BI HDL uptake
Cc1onc(-c2ccccc2Cl)c1C(=O)Nc1nnc(-c2ccc(Cl)cc2Cl)s1	10.8	-15.7	-3.4	-5.4	15.7
Cc1nn(-c2ccccc2)c(N2CCCC2)c1/C=N/NC(=S)Nc1cc(C(F)(F)F)ccc1Cl	-12.2	-86.4	-12.3	-2.0	86.4*
COc1ccc(N2CCN(CCCNC(=O)C(=O)c3c(C)n(C)c4ccccc34)CC2)cc1	1.9	-15.2	-11.0	53.5*	15.2
Clc1cc2c(c(Cn3cnc4ccccc43)c1)OCOC2	3.1	-5.6	7.6	-24.6	5.6
Cc1cc(C)c2c(CC(=O)NC(C)C)coc2c1	14.3	7.2	9.3	2.6	-7.2
O=C(Nc1ccc(-c2csc(Nc3ccc(Cl)cc3)n2)cc1)c1ccccc1	-0.6	-92.8	10.3	7.8	92.8*
COc1ccc(-c2sc3ccc(OC)cc3c2C#CCCO)cc1	-4.4	-46.1	-18.4	0.7	46.1
CC1(C)CC2(CC(c3cccs3)c3cc(Cl)c(O)cc3O2)NC(=S)N1 (centres undefined)	-5.9	-89.9	1.9	0.3	89.9*
N#CCCn1cc(/C=N/NC(N)=S)c(-c2ccccc2)n1	-3.4	-79.0	2.3	-0.9	79.0*
Cc1[nH]n(C(N)=S)c(=O)c1N=Nc1cccc([N+](=O)[O-])c1C	-9.0	14.2	9.1	4.4	-14.2
C=C(C(=O)c1ccccc1)C(C)C(=C)C(=O)c1ccccc1	-4.6	26.8	-6.1	66.8*	-26.8
COc1ccc(Nc2nc(OC)nc(OC)n2)cc1	-4.6	.	-9.9	-2.6	.
COc1ccc(OC)c(NC(=O)c2cc(-c3cc(Cl)ccc3O)n[nH]2)c1	0.3	-69.6	1.7	-8.9	69.6
COc1ccccc1-c1cc(C(=O)Nc2sc3c(c2C#N)CCC(C)C3)c2ccccc2n1 (centres undefined)	-2.4	-86.2	-12.6	-4.2	86.2*
COc1cc2c(NCCCCCO)ncnc2c(OC)c1OC	-11.3	.	-7.0	-6.1	.
Cc1nc(C(=O)NC2CCCCC2)sc1C1(C)CC(c2cccc([N+](=O)[O-])c2)=NO1 (centres undefined)	-2.8	-75.6	-10.6	-6.4	75.6*
COc1ccc(CC(=O)NCCc2ccc(OC)c(OC)c2)cc1	-4.5	8.2	1.8	-0.9	-8.2
CCC1=NN(C(=O)c2ccc(Cl)cc2)C(O)(c2ccccc2)C1 (centres undefined)	-5.3	-47.7	-11.6	-4.0	47.7
O=C(NCCc1ccccc1)c1ccc(NC(=O)C2CCCCC2)cc1	-10.3	1.7	0.7	.	-1.7
CCOc1ccc(C(=O)NCC(=O)Nc2ccc3c(c2)OCO3)cc1OCC	-0.3	-6.9	0.9	2.7	6.9
Cc1ccc(C(=O)NCC(=O)N2CCN(S(=O)(=O)c3cccs3)CC2)s1	-9.8	15.7	-6.6	1.2	-15.7
Cc1nn(-c2ccccc2)c(N2CCCCC2)c1/C=N/NC(=O)c1ccncc1	4.8	-87.4	-7.7	0.1	87.4*
O=C(CSc1ccc(-c2ccncc2)nn1)N1CCCC1	-5.5	.	-4.2	9.3	.
Cc1cc(NC(=O)/C=C/c2cccc(F)c2)n(-c2nc3ccccc3[nH]2)n1	-4.6	-95.2	-9.7	-1.9	95.2*
CCN1C(=O)/C(=C/C=C2\C=CN(CC)c3ccccc32)SC1=S	4.9	-139.7	0.4	-5.3	139.7*
SMILES	PKA-R1A activ	SR-BI DiI-HDL act	PKA-R2B activ	Vif imaging	SR-BI HDL uptake
COCCCN1C(=O)C(CC(=O)NCc2cccc3ccccc23)CC(C(=O)N(C)C)=C1C (centres undefined)	-7.3	.	-1.9	0.2	.
CCCCCCn1c(=O)n2n(c1=O)[C@@H]1CN(S(=O)(=O)c3ccc(C)cc3)C[C@]1(O)[C@@H](OC(=O)NCc1ccc(OC)c(OC)c1)C2	-11.7	.	-6.7	-1.0	.
O=C(CSCc1cccc(Br)c1)N=Nc1c(O)[nH]c2ccccc12	-5.1	34.2	-4.6	1.4	-34.2
COc1cc(/C=N/Nc2ccccc2)ccc1O	-3.2	-4.2	14.7	.	4.2
COCCN=c1scc(-c2cc(OC)c(OC)c(OC)c2)n1/N=C/c1c(C)[nH]c2ccccc12	-8.2	-92.0	-12.8	1.5	92.0*
CC(C)CCN1CC(O)=C(c2nc(-c3ccc(Cl)cc3)cs2)C1=N	5.5	-76.1	6.5	3.0	76.1*
O=C(CCc1ccc(O)cc1)N/N=C/c1coc2ccccc2c1=O	.	.	.	11.3	.
O=c1sc(N2CCN(c3ccc(F)cc3)CC2)nc2ccsc12	-4.7	-35.9	6.0	68.3*	35.9
COc1ccc(Cl)cc1-c1cc(C(=O)NCc2cccc(C(F)(F)F)c2)[nH]n1	.	.	.	6.3	.
CCOC(=O)N1CCC(N2C(=O)c3ccc(C(=O)Nc4ccc(F)cc4F)cc3C2=O)CC1	-6.9	-78.5	-3.4	-6.8	78.5*
C=CCN1C(=O)/C(=C/c2ccc(-c3ccc(F)cc3)o2)SC1=S	-6.8	-47.5	5.1	82.3*	47.5
CC(C)(C)C(=O)Nc1ccc(Sc2ccc([N+](=O)[O-])cc2)cc1	-2.8	-21.0	4.8	-6.0	21.0
Cc1nc2cc(-c3ccccc3)nn2c(C)c1CCC(=O)NC(C)c1ccc2c(c1)OCCO2 (centres undefined)	4.2	-77.0	1.1	3.9	77.0*
O=C(CNC(=O)c1ccc([N+](=O)[O-])cc1)N/N=C\c1ccc(OC(=O)c2ccccc2)cc1	-4.5	-15.4	-1.2	50.2*	15.4
Cc1ccc(NC(=O)c2ccc(Cl)c(S(=O)(=O)Nc3c(C)n(C)n(-c4ccccc4)c3=O)c2)cc1Cl	8.5	-73.4	-4.3	-2.7	73.4*
Cc1nnc2ccc(-c3cccc(NS(=O)(=O)c4ccccc4Cl)c3)nn12	1.7	-18.1	-7.3	80.5*	18.1
O=C(N/N=C/c1ccccn1)c1cc(-c2ccc(Br)cc2)nc2ccccc12	-11.0	-75.9	0.6	12.6	75.9*
COc1ccc(/C=C2\CCCCC2=O)cc1	1.9	21.8	5.7	-3.0	-21.8
COc1ccc(-c2cc(C(F)(F)F)n3nc(C(=O)Nc4c(C)n(C)n(-c5ccccc5)c4=O)cc3n2)cc1	-6.7	-79.6	-2.5	6.3	79.5*
O=C(NNC1=C(C(=O)C(F)(F)F)CCC1)c1ccc(Br)cc1	-5.6	-104.8	-6.9	.	104.8*
CN1CCN(C2=C(NS(=O)(=O)c3cccs3)C(=O)c3ccccc3C2=O)CC1	-0.5	-14.5	-1.3	-1.4	14.5
O=C(COC(=O)COc1cccc(Br)c1)Nc1c(Cl)cccc1Cl	1.8	373.6*	-1.4	18.6	-373.6

Screening results: PubChem BioAssay, several laboratories
